This note sets out measurements from ChEMBL document CHEMBL3228033, “Cyclic amidine inhibitors of indolamine N-methyltransferase” (J Med Chem, 1979).

As a reminder, the IC50 is the point on the concentration scale where inhibition reaches its midpoint.

Chain of Indolethylamine N-methyltransferase (Oryctolagus cuniculus, UniProt O97972) (O97972 whole entry): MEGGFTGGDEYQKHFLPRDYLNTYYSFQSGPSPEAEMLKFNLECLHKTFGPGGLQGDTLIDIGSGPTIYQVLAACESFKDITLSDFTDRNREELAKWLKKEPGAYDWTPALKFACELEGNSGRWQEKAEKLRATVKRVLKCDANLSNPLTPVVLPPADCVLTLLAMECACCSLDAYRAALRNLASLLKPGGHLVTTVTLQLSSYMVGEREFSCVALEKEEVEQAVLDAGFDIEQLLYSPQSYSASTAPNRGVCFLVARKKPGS
Chain of Indolethylamine N-methyltransferase (Homo sapiens, UniProt O95050) (O95050 whole entry): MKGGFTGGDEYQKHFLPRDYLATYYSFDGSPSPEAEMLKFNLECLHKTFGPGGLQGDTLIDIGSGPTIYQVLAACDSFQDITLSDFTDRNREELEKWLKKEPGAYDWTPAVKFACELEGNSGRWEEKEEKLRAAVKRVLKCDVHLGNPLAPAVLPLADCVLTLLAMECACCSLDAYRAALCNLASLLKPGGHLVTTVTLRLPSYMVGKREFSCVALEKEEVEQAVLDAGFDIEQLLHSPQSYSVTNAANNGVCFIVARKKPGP

The subject of the first experiment is Oryctolagus cuniculus. The experiment can be described thus: In vivo inhibition of New Zealand white rabbit INMT-mediated [14C]NMT to [14C]DMT conversion in brain at 0.5 %, po in drinking water for 5 days. Format: functional. The method in brief:
(§1)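 Male NZW rabbits (400-500 g), three per group, given 0.5% (v/v) in drinking water for 5 days; controls water. Day 5: pheniprazine 5 mg/kg iv, then 6 h later 25 µCi (0.5 mg) [14C]NMT iv. After 5 min, decapitation; lung and brain frozen in liquid nitrogen. [14C]DMT counted as cpm/g tissue. Values are means of three animals, with Student's t test.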
`C1CN2CCSCC2=N1.O=C(O)/C=C/C(=O)O`: the “inhibition (INH)” value is recorded as 57%.

A further experiment has as its target Indolethylamine N-methyltransferase (Homo sapiens, UniProt O95050). The experiment can be described thus: Inhibition of human lung INMT using N-methyltryptamine as substrate after 90 mins by liquid scintillation counting in presence of S-methyl-[14C]adenosylmethionine.
On to `C1CCN2CCCC2=NC1`, for which the concentration for half-maximal inhibition (IC50) turned out to be 852 µM.
For the compound `Cn1cc(C(F)(F)F)sc1=N`, the IC50 is above 86.6 µM.
For the compound `C1CCC2=NCCCN2CC1`, the IC50 stood at 25.7 µM.

Another experiment concerns Oryctolagus cuniculus. The experiment can be described thus: In vivo inhibition of New Zealand white rabbit lung INMT at 0.02 %, po in drinking water for 12 days. The format is functional. An outline of the steps:
(§2)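 Male NZW rabbits, three per group, received compound in drinking water (pH 7) throughout, with water for controls. Afterwards decapitated and bled out. Crude lung INMT (54 000g supernatant) assayed by the standard in vitro [14C]SAM/NMT method. Activity taken as cpm/mg protein after 1 h at 37 °C, read in the toluene-isoamyl alcohol phase. Means ± SEM.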
Turning to `CN1CCSC1=N.I`, the “inhibition (INH)” value is listed as 76%.

A further experiment relates to Oryctolagus cuniculus. The experiment can be described thus: In vivo inhibition of New Zealand white rabbit lung INMT at 0.5 %, po in drinking water for 5 days. The format is functional. An outline of the steps:
as §2
Regarding `C1CN2CCSCC2=N1.O=C(O)/C=C/C(=O)O`, the “inhibition (INH)” value was 75%.

Another experiment concerns Oryctolagus cuniculus. The experiment can be described thus: In vivo inhibition of New Zealand white rabbit INMT-mediated [14C]NMT to [14C]DMT conversion in lung at 0.5 %, po in drinking water for 5 days. The format is functional. The method in brief:
as §1
For `C1CN2CCSCC2=N1.O=C(O)/C=C/C(=O)O`, the “inhibition (INH)” value amounted to 64%.

The target in a further experiment is Indolethylamine N-methyltransferase (Oryctolagus cuniculus, UniProt O97972). The experiment can be described thus: Inhibition of New Zealand white rabbit lung INMT using N-methyltryptamine as substrate after 60 to 90 mins by liquid scintillation counting in presence of S-methyl-[14C]adenosylmethionine. The method in brief:
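Enzyme from male rabbit lung: homogenate in 0.15 M KCl with 10^-4 M DTT and EDTA, 50 000 g supernatant, 40-60% ammonium sulfate fraction dialysed (some runs further Sephadex G-150 purified). Incubation in potassium phosphate pH 7.9 with N-methyltryptamine and S-[methyl-14C]adenosylmethionine, test compound in water or 5% DMSO, 37 °C. Stopped with borate pH 10; 14C-DMT extracted into isoamyl alcohol.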
In the case of `CCN1CCCC1=N`, the IC50 is 1.6 µM.
Same read-out and setting: to `CN1CCC=CC1=N` belongs 0.9 µM; to `CC(C)CN1CCCC1=N`, 19.4 µM.
Turning to `N=C1SCCN1Cc1ccncc1`, the IC50 is above 6.9 µM.
With `C=C1CN=C2CCCN2C1`, the IC50 is 43.3 µM.
As for `C1CN2CCOCC2=N1`, the IC50 worked out at 13.8 µM.
On the same count and under the same terms, to `C#CCN1CCSC1=N` belongs 13.8 µM; to `C/N=c1\cnsn1C`, 5.2 µM; to `C1CC2=NCCN2C1`, 0.04 µM.
On to `CC1CC2=NCCCN2C1` (stereo not drawn), for which the half-inhibitory concentration (IC50) worked out at 7 µM.
With `C1=CN2CCN=C2CS1`, the IC50 stood at 18 µM.
Still for that read-out and setting: in the case of `C[n+]1ccccc1CC#N` it was above 11.7 µM; in that of `Cc1ccn(C)c(=N)c1`, 2.8 µM.
Same read-out and setting: in the case of `C=CCn1ccccc1=N` it was 1.58 µM.
For the compound `C/N=c1\cccc(F)n1C`, the IC50 was 74 µM.
Turning to `C/N=C1\CCCN1C`, the IC50 was found to be 31.2 µM.
With `CN1CCCC1=N`, the IC50 was 1.5 µM.
In the case of `C/N=C1\CSC=CN1C`, the IC50 came to 9.8 µM.
Regarding `CN1CCC/C1=N\CC(F)(F)F`, the IC50 was above 92.6 µM.
For the compound `C1CCN2CCCC2=NC1`, the IC50 was found to be 74.8 µM.
Turning to `C1CCC2(CC1)CCC1=NCCN12`, the IC50 was found to be 141 µM.
On the same count and under the same terms, to `Cn1ccncc1=N` belongs above 5260 µM; to `CNN1CCSC1=N`, 1.5 µM; to `CC1CC2=NCCN2C1` (stereo not drawn), 3.8 µM.
In the case of `C1CCN2CCCN=C2C1`, the 50% inhibitory concentration (IC50) was 0.7 µM.
As for `c1ccc2c(c1)CN1CCN=C21`, the IC50 is above 330 µM.
As for `Cn1cc(F)ccc1=N`, the half-inhibitory concentration (IC50) turned out to be 69.8 µM.
On to `CC1CN(C)C(=N)S1` (stereo not drawn), for which the IC50 was 7.9 µM.
`NC1=NCCC1`: the IC50 stood at 33.6 µM.
The same measure, in the same setting: to `N=C1CCCN1CCc1ccccc1` belongs 3720 µM.
`c1ccc(C2CC3=NCCN3C2)cc1` (stereo not drawn): the IC50 was above 330 µM.
For `CN1CCCSC1=N`, the IC50 is 2 µM.
In the case of `CN1CCSCC1=N`, the IC50 was determined as 6.3 µM.
Consider `Cn1ccc(=N)cc1`, for which the IC50 turned out to be 6.2 µM.
The same measure, in the same setting: in the case of `Cn1cccc/c1=N\C1CC1` it was above 10.1 µM.
As for `c1ccc2c(c1)CC1C2CC2=NCCN21` (stereo not drawn), the IC50 was found to be 16.4 µM.
On the same count and under the same terms, in the case of `Cc1cc(=N)sn1C` it was 19.6 µM; in that of `C/N=C1\SCCN1C`, 8.1 µM; in that of `Cn1cccc(C#N)c1=N`, 179 µM.
The same measure, in the same setting: in the case of `ClC1CCCN2CCN=C12` (stereo not drawn) it was 52.2 µM.
On to `Cn1cccc/c1=N\CC(F)(F)F`, for which the IC50 was above 9.2 µM.
`C/N=C1\CCCN1`: the IC50 was determined as 27.1 µM.
Still for that read-out and setting: in the case of `C=CCN1CCSC1=N` it was 7.1 µM.
For `C/N=C1/NCCS1`, the IC50 was 7.7 µM.
Same read-out and setting: to `CC1=CSCC2=NCCN12` belongs 45.4 µM.
`CCN1CCCSC1=N`: the IC50 was 1.8 µM.
Take `CCOc1cccc(=N)n1C`: the IC50 was above 10.3 µM.
In the case of `c1ccc2c(c1)SCC1=NCCN12`, the IC50 was above 330 µM.
As for `C1CCN2CCN=C2C1`, the IC50 is 0.17 µM.
On to `CN1C=CCSC1=N`, for which the IC50 was 2 µM.
With `c1cn2c(n1)CCC2`, the IC50 is 83.1 µM.
Turning to `C1CN=C2CCCN2C1`, the IC50 was 1.67 µM.
For `c1ccc(C2(c3ccccc3)CC3=NCCN3C2)cc1`, the IC50 was above 330 µM.
The same measure, in the same setting: to `Cn1c(N)cccc1=N` belongs 6.2 µM; to `CCOC(CN1CCCC1=N)OCC`, above 106 µM.
On to `C/N=c1\ccsn1C`, for which the IC50 worked out at 6.9 µM.
In the case of `CC1CCC2=NCCCN21` (stereo not drawn), the IC50 came to 13.2 µM.
Regarding `Cn1ccsc1=N`, the IC50 worked out at 2 µM.
On to `CN1CCOC1=N`, for which the IC50 is 40 µM.
For `N=C1CCCN1C1CC1`, the IC50 amounted to 67 µM.
Consider `N=c1ccccn1CC(F)(F)F`, for which the IC50 is above 9.7 µM.
In the case of `[O-][S+]1CCN2CCN=C2C1` (stereo not drawn), the IC50 stood at 3.6 µM.
`Cn1cccc/c1=N\CCO`: the IC50 was above 8.9 µM.
As for `CC1(C)CC2=NCCN2C1`, the half-inhibitory concentration (IC50) was 54.2 µM.
Still for that read-out and setting: to `C[N+]1=C2CCCN2CCC1` belongs 38.7 µM; to `CN1CCSC1=N.I`, 0.8 µM.
As for `CC1CN2CCN=C2CS1` (stereo not drawn), the half-inhibitory concentration (IC50) is 30.3 µM.
The same measure, in the same setting: to `N#CCn1ccc(=N)cc1` belongs above 148 µM; to `CN1C=CSCC1=N`, 3 µM; to `CCN1CCSC1=N`, 0.2 µM.
For `Cn1cc(C(F)(F)F)sc1=N`, the 50% inhibitory concentration (IC50) was above 88.6 µM.
Still for that read-out and setting: in the case of `Cn1c(F)cccc1=N` it was 5.3 µM; in that of `C(=C1/CCC2=NCCCN21)/c1ccccc1`, 37.1 µM.
`CCCN1CCSC1=N`: the IC50 stood at 9.9 µM.
Turning to `Cn1ccccc1=N`, the IC50 was found to be 1.6 µM.
As to `CC1CCC2=NCCN21` (stereo not drawn), the IC50 is 9.3 µM.
As for `C/N=c1\cccc(NC)n1C`, the IC50 came out at 13.1 µM.
In the case of `C1CCC2=NCCCN2CC1`, the IC50 stood at 8 µM.
For `CN1CCC/C1=N\C1CC1`, the IC50 was above 10.3 µM.
As for `C1CN2C(=N1)C1CC3CC(C1)CC2C3`, the 50% inhibitory concentration (IC50) is above 330 µM.
On to `C1CN2CCSCC2=N1.O=C(O)/C=C/C(=O)O`, for which the IC50 worked out at 0.5 µM.
